Experimental data: ChEMBL document CHEMBL3272128, “Antileukemic activity of derivatives of 1-phenyl-2,5-dimethyl-3,4-bis(hydroxymethyl)pyrrole bis(N-methylcarbamate)” (J Med Chem, 1977)

Experiments:
P388 [1] = assay: Antileukemic activity against mouse P388 cells allografted in female CDF1 mouse assessed as change in body weight at 50 mg/kg, ip using hydroxypropylcellulose suspension total 9 daily doses started 24 hrs after tumor inoculation; assay type: functional; conditions: route intraperitoneal
How it was run: (§1)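 Female CDF1 mice got P388 ascitic fluid ip. Test agent was given ip as a Flucel (hydroxypropylcellulose) suspension, nine daily doses starting 24 h after tumor inoculation. Read-out was the treated minus control animal weight difference (T − C, g), recorded on day 5.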

P388 [2] = assay: Antileukemic activity against mouse P388 cells allografted in female CDF1 mouse assessed as tumor growth inhibition at 100 mg/kg, ip using hydroxypropylcellulose suspension total 9 daily doses started 24 hrs after tumor inoculation; assay type: functional; conditions: route intraperitoneal
How it was run: (§2)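 P388 ascitic fluid was inoculated ip into female CDF1 mice. Dosing was ip in a Flucel (hydroxypropylcellulose) suspension, given daily for nine doses beginning 24 h post-inoculation. Activity was median survival time expressed as % T/C, with % T/C > 125 taken as significant.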

Mus musculus [3] = assay: Toxicity in female CDF1 mouse allografted with mouse P388 cells assessed as survivors on day 5 at 200 mg/kg, ip using hydroxypropylcellulose suspension; assay type: organism-based; design: dose 200 mg/kg, route intraperitoneal; conditions: in vivo
How it was run: (§3)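 Female CDF1 mice were inoculated ip with P388 leukemia ascitic fluid. Test agent was suspended in hydroxypropylcellulose (Flucel) and given ip as nine daily doses, starting 24 h after tumor inoculation. Survivors were counted on day 5 as the toxicity read-out.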

P388 [4] = assay: Antileukemic activity against mouse P388 cells allografted in female CDF1 mouse assessed as change in body weight at 200 mg/kg, ip using hydroxypropylcellulose suspension total 9 daily doses started 24 hrs after tumor inoculation; assay type: functional; conditions: route intraperitoneal; how it was run: as §1
P388 [5] = assay: Antileukemic activity against mouse P388 cells allografted in male CDF1 mouse assessed as tumor growth inhibition at 12.5 mg/kg, ip using hydroxypropylcellulose suspension total 9 daily doses started 24 hrs after tumor inoculation; assay type: functional; conditions: route intraperitoneal
How it was run: (§4)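 Male CDF1 mice received P388 ascitic fluid ip, then ip doses in Flucel (hydroxypropylcellulose) suspension, nine daily, beginning 24 h after inoculation. Efficacy was median survival time as % T/C; values > 125 were considered significant.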

P388 [6] = assay: Antileukemic activity against mouse P388 cells allografted in female CDF1 mouse assessed as tumor growth inhibition at 25 mg/kg, ip using hydroxypropylcellulose suspension total 9 daily doses started 24 hrs after tumor inoculation; assay type: functional; conditions: route intraperitoneal; how it was run: as §2
P388 [7] = assay: Antileukemic activity against mouse P388 cells allografted in female CDF1 mouse assessed as tumor growth inhibition at 50 mg/kg, ip using hydroxypropylcellulose suspension total 9 daily doses started 24 hrs after tumor inoculation; assay type: functional; conditions: route intraperitoneal; how it was run: as §2
Mus musculus [8] = assay: Toxicity in female CDF1 mouse allografted with mouse P388 cells assessed as survivors on day 5 at 25 mg/kg, ip using hydroxypropylcellulose suspension; assay type: organism-based; design: dose 25 mg/kg, route intraperitoneal; conditions: in vivo; how it was run: as §3
Mus musculus [9] = assay: Toxicity in male CDF1 mouse allografted with mouse P388 cells assessed as survivors on day 5 at 25 mg/kg, ip using hydroxypropylcellulose suspension; assay type: organism-based; design: dose 25 mg/kg, route intraperitoneal; conditions: in vivo
How it was run: (§5)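 Male CDF1 mice received an ip inoculation of P388 leukemia ascitic fluid. Dosing was ip in a hydroxypropylcellulose (Flucel) suspension, once daily for nine days, beginning 24 h after tumor implantation. Toxicity was scored as survivors recorded on the fifth day.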

P388 [10] = assay: Antileukemic activity against mouse P388 cells allografted in female CDF1 mouse assessed as change in body weight at 6.25 mg/kg, ip using hydroxypropylcellulose suspension total 9 daily doses started 24 hrs after tumor inoculation; assay type: functional; conditions: route intraperitoneal; how it was run: as §1
P388 [11] = assay: Antileukemic activity against mouse P388 cells allografted in female CDF1 mouse assessed as change in body weight at 25 mg/kg, ip using hydroxypropylcellulose suspension total 9 daily doses started 24 hrs after tumor inoculation; assay type: functional; conditions: route intraperitoneal; how it was run: as §1
P388 [12] = assay: Antileukemic activity against mouse P388 cells allografted in male CDF1 mouse assessed as tumor growth inhibition at 25 mg/kg, ip using hydroxypropylcellulose suspension total 9 daily doses started 24 hrs after tumor inoculation; assay type: functional; conditions: route intraperitoneal; how it was run: as §4
P388 [13] = assay: Antileukemic activity against mouse P388 cells allografted in male CDF1 mouse assessed as change in body weight at 25 mg/kg, ip using hydroxypropylcellulose suspension total 9 daily doses started 24 hrs after tumor inoculation; assay type: functional; conditions: route intraperitoneal
How it was run: (§6)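 Male CDF1 mice were inoculated ip with P388 ascitic fluid. Compound was given ip as a Flucel (hydroxypropylcellulose) suspension, nine daily doses from 24 h after inoculation. Animal weight difference (T − C, g) was recorded on the fifth day.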

P388 [14] = assay: Antileukemic activity against mouse P388 cells allografted in male CDF1 mouse assessed as change in body weight at 12.5 mg/kg, ip using hydroxypropylcellulose suspension total 9 daily doses started 24 hrs after tumor inoculation; assay type: functional; conditions: route intraperitoneal; how it was run: as §6
P388 [15] = assay: Antileukemic activity against mouse P388 cells allografted in female CDF1 mouse assessed as tumor growth inhibition at 200 mg/kg, ip using hydroxypropylcellulose suspension total 9 daily doses started 24 hrs after tumor inoculation; assay type: functional; conditions: route intraperitoneal; how it was run: as §2
Mus musculus [16] = assay: Toxicity in female CDF1 mouse allografted with mouse P388 cells assessed as survivors on day 5 at 50 mg/kg, ip using hydroxypropylcellulose suspension; assay type: organism-based; design: dose 50 mg/kg, route intraperitoneal; conditions: in vivo; how it was run: as §3
P388 [17] = assay: Antileukemic activity against mouse P388 cells allografted in female CDF1 mouse assessed as change in body weight at 100 mg/kg, ip using hydroxypropylcellulose suspension total 9 daily doses started 24 hrs after tumor inoculation; assay type: functional; conditions: route intraperitoneal; how it was run: as §1
Mus musculus [18] = assay: Toxicity in male CDF1 mouse allografted with mouse P388 cells assessed as survivors on day 5 at 12.5 mg/kg, ip using hydroxypropylcellulose suspension; assay type: organism-based; design: dose 12.5 mg/kg, route intraperitoneal; conditions: in vivo; how it was run: as §5
P388 [19] = assay: Antileukemic activity against mouse P388 cells allografted in male CDF1 mouse assessed as change in body weight at 50 mg/kg, ip using hydroxypropylcellulose suspension total 9 daily doses started 24 hrs after tumor inoculation; assay type: functional; conditions: route intraperitoneal; how it was run: as §6
P388 [20] = assay: Antileukemic activity against mouse P388 cells allografted in male CDF1 mouse assessed as tumor growth inhibition at 50 mg/kg, ip using hydroxypropylcellulose suspension total 9 daily doses started 24 hrs after tumor inoculation; assay type: functional; conditions: route intraperitoneal; how it was run: as §4
Mus musculus [21] = assay: Toxicity in male CDF1 mouse allografted with mouse P388 cells assessed as survivors on day 5 at 12.5 mg/kg, ip using saline as vehicle; assay type: organism-based; design: dose 12.5 mg/kg, route intraperitoneal; conditions: in vivo
How it was run: (§7)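 P388 leukemia ascitic fluid was implanted ip into male CDF1 mice. Compound was given ip in saline vehicle as nine daily doses, starting 24 h post-inoculation. Survivor counts were taken on day 5.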

P388 [22] = assay: Antileukemic activity against mouse P388 cells allografted in male CDF1 mouse assessed as change in body weight at 25 mg/kg, ip using saline as vehicle total 9 daily doses started 24 hrs after tumor inoculation; assay type: functional; conditions: route intraperitoneal
How it was run: (§8)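 In male CDF1 mice bearing ip-inoculated P388 ascitic fluid, drug was given ip in saline vehicle, once daily for nine doses starting 24 h after inoculation. Body weight difference, treated minus control (g), was recorded on day 5.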

P388 [23] = assay: Antileukemic activity against mouse P388 cells allografted in male CDF1 mouse assessed as change in body weight at 12.5 mg/kg, ip using saline as vehicle total 9 daily doses started 24 hrs after tumor inoculation; assay type: functional; conditions: route intraperitoneal; how it was run: as §8
P388 [24] = assay: Antileukemic activity against mouse P388 cells allografted in male CDF1 mouse assessed as tumor growth inhibition at 12.5 mg/kg, ip using saline as vehicle total 9 daily doses started 24 hrs after tumor inoculation; assay type: functional; conditions: route intraperitoneal
How it was run: (§9)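 P388 ascitic fluid was given ip to male CDF1 mice. Treatment was ip in saline, nine daily doses from 24 h post-inoculation. Median survival time was expressed as % T/C, and % T/C > 125 was considered significant.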

P388 [25] = assay: Antileukemic activity against mouse P388 cells allografted in male CDF1 mouse assessed as tumor growth inhibition at 25 mg/kg, ip using saline as vehicle total 9 daily doses started 24 hrs after tumor inoculation; assay type: functional; conditions: route intraperitoneal; how it was run: as §9
Mus musculus [26] = assay: Toxicity in male CDF1 mouse allografted with mouse P388 cells assessed as survivors on day 5 at 25 mg/kg, ip using saline as vehicle; assay type: organism-based; design: dose 25 mg/kg, route intraperitoneal; conditions: in vivo; how it was run: as §7
P388 [27] = assay: Antileukemic activity against mouse P388 cells allografted in male CDF1 mouse assessed as change in body weight at 50 mg/kg, ip using saline as vehicle total 9 daily doses started 24 hrs after tumor inoculation; assay type: functional; conditions: route intraperitoneal; how it was run: as §8
P388 [28] = assay: Antileukemic activity against mouse P388 cells allografted in male CDF1 mouse assessed as tumor growth inhibition at 50 mg/kg, ip using saline as vehicle total 9 daily doses started 24 hrs after tumor inoculation; assay type: functional; conditions: route intraperitoneal; how it was run: as §9

SMILES: CNC(=O)OCc1c(COC(=O)NC)c(C)n(-c2ccccc2)c1C
- Activity (P388 [1]): -2 g
- T/C (P388 [2]): <50%
- Activity (Mus musculus [3]): Toxic
- Activity (P388 [4]): -1.5 g
- T/C (P388 [5]): 145%
- T/C (P388 [6]): 127%
- T/C (P388 [7]): <50%
- Activity (Mus musculus [8]): Non-toxic
- Activity (Mus musculus [9]): Non-toxic
- Activity (P388 [10]): -2.1 g
- Activity (P388 [11]): -1.6 g
- T/C (P388 [12]): 148%
- Activity (P388 [13]): -1.7 g
- Activity (P388 [14]): -1.3 g
- T/C (P388 [15]): <50%
- Activity (Mus musculus [16]): Non-toxic
- Activity (P388 [17]): -2.1 g

SMILES: CCOc1ccc(-n2c(C)c(COC(=O)NC)c(COC(=O)NC)c2C)cc1
- Activity (Mus musculus [18]): Non-toxic
- T/C (P388 [5]): 152%
- Activity (P388 [19]): -3.8 g
- Activity (Mus musculus [9]): Non-toxic
- T/C (P388 [12]): 150%
- Activity (P388 [13]): -3.4 g
- Activity (P388 [14]): -3 g
- T/C (P388 [20]): 90%

SMILES: CNC(=O)OCc1c(COC(=O)NC)c(C)n(-c2ccc(Cl)cc2)c1C
- Activity (Mus musculus [21]): Non-toxic
- Activity (P388 [22]): -3.8 g
- Activity (P388 [23]): -1.3 g
- T/C (P388 [24]): 145%
- T/C (P388 [25]): 142%
- Activity (Mus musculus [26]): Non-toxic
- Activity (P388 [27]): -2.9 g
- T/C (P388 [28]): 80%

SMILES: CNC(=O)OCc1c(COC(=O)NC)c(C)n(-c2ccc(Br)cc2)c1C
- Activity (Mus musculus [18]): Non-toxic
- T/C (P388 [5]): 152%
- Activity (P388 [19]): -4.9 g
- Activity (Mus musculus [9]): Non-toxic
- T/C (P388 [12]): 142%
- Activity (P388 [13]): -3.9 g
- Activity (P388 [14]): -2 g
- T/C (P388 [20]): 88%

SMILES: CNC(=O)OCc1c(COC(=O)NC)c(C)n(-c2ccc3c(c2)OCO3)c1C
- Activity (Mus musculus [18]): Non-toxic
- T/C (P388 [5]): 132%
- Activity (P388 [19]): -3.4 g
- Activity (Mus musculus [9]): Non-toxic
- T/C (P388 [12]): 146%
- Activity (P388 [13]): -1.6 g
- Activity (P388 [14]): -1.1 g
- T/C (P388 [20]): <50%
